Experimental data taken from ChEMBL document CHEMBL1671863, “Inhibition of OXA-1 beta-lactamase by penems” (Antimicrob Agents Chemother, 2008).
Calls of active or inactive are those of the source. The calls are words filed in the database; no cut-off is given here.

Tests used:
[1] = Inhibition of beta-lactamase OXA-1 expressed in Escherichia coli BL21 (DE3) using nitrocefin substrate by spectrophotometry
How it was run: (§1)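 Periplasmic OXA-1 (IPTG-induced, purified by isoelectric focusing ± gel filtration) assayed at 23°C in 50 mM sodium phosphate with 20 mM bicarbonate; 18 nM enzyme, 75 μM nitrocefin read at 482 nm with rising inactivator (penems 50–1,100 nM, tazobactam 50–3,000 μM). kobs from time-course fits plotted against inhibitor concentration gave kinact, then Ki.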

[2] = Ratio of Kcat to Kinact for beta-lactamase OXA-1 expressed in Escherichia coli BL21 (DE3) using nitrocefin substrate by spectrophotometry
How it was run: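 Partition ratio kcat/kinact set by turnover number: purified OXA-1 (40 μM) mixed 1:1 with inhibitor, 23°C, 50 mM sodium phosphate plus 20 mM bicarbonate, nitrocefin as reporter; inactivation followed up to 900 s and recovery of activity checked to 24 h.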

[3] = Inhibition of beta-lactamase OXA-1 expressed in Escherichia coli DH10B assessed as reduction of piperacillin MIC at 4 mg/L
How it was run: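 E. coli DH10B carrying plasmid RGN238 blaOXA-1 tested by agar dilution on Luria Bertani agar, 10⁴ CFU/spot from a Steers replicator; inhibitor held fixed at 4 μg/ml while piperacillin was raised in doubling dilutions.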

[4] = Binding affinity to beta-lactamase OXA-1 expressed in Escherichia coli BL21 (DE3) assessed as compound-enzyme covalent attachment by electrospray ionization mass spectrometry
How it was run: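 Purified OXA-1 (40 μM) incubated 15 min with 1.2 mM inhibitor (30:1 inhibitor:enzyme) in 20 mM diethanolamine, pH 8.6; protein diluted in acetonitrile-1% formic acid to 10 μM and analysed intact by nanospray ESI-QTOF MS; deconvoluted spectra compared with apo enzyme (theoretical mass 28,132 Da).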

[5] = Ratio of Kinact to Ki for beta-lactamase OXA-1 expressed in Escherichia coli BL21 (DE3) using nitrocefin substrate by spectrophotometry; how it was run: as §1

SMILES | Ki [1] [µM] | Kinact [1] [s⁻¹] | Ratio [2] | inhibition [3] | inhibition [4] | Ratio [5] [µM⁻¹ s⁻¹]
O=C(O)C1=CS[C@@H]2/C(=C\c3cc4n(n3)CSC4)C(=O)N12 [PENEM-1] | 0.045 | 0.13 | 0 | Active | Active | 2.9
O=C(O)C1=CS[C@@H]2/C(=C\c3cc4n(n3)CSCC4)C(=O)N12 [PENEM-2] | 0.012 | 0.11 | 0 | Active | Active | 9.2
C[C@]1(Cn2ccnn2)[C@H](C(=O)O)N2C(=O)C[C@H]2S1(=O)=O [TAZOBACTAM] | 80 | 0.12 | 349 |  |  | 0.0015
